Results on four molecules are retold here after ChEMBL document CHEMBL1909634, “Vitamin B6s inhibit oxidative stress caused by Alzheimer's disease-related Cu(II)-β-amyloid complexes-cooperative action of phospho-moiety” (Bioorg Med Chem Lett, 2011).

The structures appear in SMILES notation. pIC50, pKi: −log10 of the molar value. Counter-ions that a name gives are not always drawn.

Common to all, as to assay type: functional
A short description of test [1]: Competitive inhibition of Cu2-amyloid beta (1 to 20) complex-induced DTBC oxidation by spectrophotometry. The essentials:
(§1)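 Cu(II)–Aβ complex formed just before assay by mixing stoichiometric Cu(II) and peptide at μM level in the reaction solution. Several concentrations of DTBC or THB substrate are incubated with a constant Cu(II)–Aβ concentration in 0.1 M HEPES, pH 7.4, 25 °C. Ki is obtained from Lineweaver–Burk analysis assuming competitive inhibition.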

Test [2] in a line: Competitive inhibition of Cu2-amyloid beta (1 to 16) complex-induced DTBC oxidation by spectrophotometry. In short, it runs like this:
as §1

The nature of test [3]: Competitive inhibition of Cu2-amyloid beta (1 to 20) complex-induced THB oxidation by spectrophotometry. In short, it runs like this:
as §1

Test [4] is described as follows: Inhibition of Cu2-amyloid beta (1 to 16) complex-induced dopamine oxidation by spectrophotometry. The essentials: (§2)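 Cu(II)–Aβ prepared fresh from stoichiometric Cu(II) and peptide at μM level. Dopamine oxidation (1.0 mM for inhibition plots; varied for Lineweaver–Burk) is catalysed by 2.0 μM Cu–Aβ1-40, 3.0 μM Cu–Aβ1-16, or 3.0 or 17.0 μM Cu–Aβ1-20, in 0.1 M HEPES pH 7.4, 25 °C. Inhibitor is titrated to give IC50. Ki comes from a 1/v vs 1/[dopamine] plot, competitive model.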

The nature of test [5]: Inhibition of Cu2-amyloid beta (1 to 40) complex-induced dopamine oxidation by spectrophotometry. The essentials: as §2
Test [6] in a line: Inhibition of Cu2-amyloid beta (1 to 20) complex-induced dopamine oxidation by spectrophotometry. In short, it runs like this:
as §2

Test [7] in a line: Competitive inhibition of full-length Cu2-amyloid beta (1 to 40) complex-induced dopamine oxidation by Lineweaver-Burk plot analysis. The essentials: as §2
The nature of test [8]: Inhibition of Cu2-amyloid beta (1 to 16) complex-induced THB oxidation by spectrophotometry. The essentials:
as §1

The nature of test [9]: Inhibition of Cu2-amyloid beta (1 to 16) complex-induced DTBC oxidation by spectrophotometry. In short, it runs like this: as §1

As to `Cc1ncc(COP(=O)(O)O)c(C=O)c1O` [PYRIDOXAL PHOSPHATE ANHYDROUS], the pKi in [1] is 3.70; in test [2] it was 3.89.

Turning to `Cc1ncc(CO)c(C=O)c1O` [PYRIDOXAL], the values for the pKi in test [1], in test [3] and in test [2] were 2.95, 2.55 and 3.17, respectively.

`Cc1ncc(CO)c(CN)c1O` [PYRIDOXAMINE]: the pIC50 in [4], in test [5] and in test [6] was 2.15 in each case. Moreover, the negative logarithm of the Ki (pKi) in [6] and in test [7] was 2.85 throughout.

As to `Cc1ncc(CO)c(CO)c1O` [PYRIDOXINE HYDROCHLORIDE], the negative-log Ki (pKi) is 2.25 in [4], 2.08 in test [6], 2.06 in test [8] and 2.30 in [9].
